An excerpt weighted towards active compounds, which were near 2.3% of everything screened.
NR2E3 ag-1 = activates human NR2E3 receptor | CHO-S Gal4-NCOR/VP16-NR2E3 two-hybrid, luciferase | inhibition of corepressor binding, % at 3.98 µM | 0.35% of 360,000 active;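 active = inhibition above the mean of all tested compounds plus 3 SD, cut at about 70% in these data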;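 also: 0% = DMSO with NR2E3 transfected cells and 100% = cells lacking NR2E3 construct; higher means lower luciferase signal from less NR2E3 corepressor binding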
NR2F2 inh = blocks human COUP-TFII nuclear receptor | P24468 | HEK293T NGFI-A luciferase reporter, luminescence | inhibition, % at 8.6 µM | 0.7% of 370,000 active | AID 686940;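 active = inhibition above a per-plate cutoff, mean inhibition of test wells between control levels plus 3 SD, cut at about 38% in these data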;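 also: cells cotransfected with COUP-TFII expression vector driving the NGFI-A reporter; 0% = median of COUP-TF2 test wells and 100% = reporter-only cells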
Target sequence (P24468 whole entry, looked up): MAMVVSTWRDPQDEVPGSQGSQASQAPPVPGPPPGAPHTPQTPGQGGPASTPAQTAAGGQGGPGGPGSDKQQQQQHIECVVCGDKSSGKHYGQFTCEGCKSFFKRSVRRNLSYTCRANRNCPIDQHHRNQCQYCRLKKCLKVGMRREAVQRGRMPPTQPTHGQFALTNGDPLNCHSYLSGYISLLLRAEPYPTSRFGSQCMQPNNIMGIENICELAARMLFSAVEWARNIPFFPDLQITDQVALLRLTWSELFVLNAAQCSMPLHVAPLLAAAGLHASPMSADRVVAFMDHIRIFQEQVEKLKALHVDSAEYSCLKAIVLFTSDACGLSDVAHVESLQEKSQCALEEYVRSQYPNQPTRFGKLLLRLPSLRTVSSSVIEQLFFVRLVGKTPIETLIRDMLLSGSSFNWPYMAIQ
NR2E3 ag-2 = activates human photoreceptor nuclear receptor NR2E3. GST-NR2E3/biotin-RetCOR TR-FRET, 1536-well. inhibition of corepressor binding, % at 4.78 µM. 0.12% of 320,000 active;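 active = percent inhibition above the cutoff of mean plus 3 SD of all tested compounds, set per screening campaign, cut at about 20% in these data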;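 also: 0% = DMSO wells and 100% = biotin wells as full block of FRET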
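Format: 1536-well format; test system: GST-NR2E3 and biotin-RetCOR proteins; read-out basis: percent inhibition of TR-FRET ratio; timing: 5 h incubation at 4 °C; detection: time-resolved FRET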
GalR3 antagonist = blocks the human galanin receptor 3. O60755. HEK293 GalR3-CNG cAMP membrane potential fluorescence; galR3 body fused to GalR1 C-terminus. inhibition, % at 3 µM. 0.44% of 360,000 active. AID 651719;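 active = inhibition above the screen-wide average plus 3 SD, cut at about 13% in these data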;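 also: forskolin and galanin both at EC90 stimulate the cells; cAMP rise reported by CNG channel membrane potential dye signal; 0% = forskolin plus galanin with DMSO and 100% = forskolin alone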
CHT allo act = allosteric activators of human choline transporter CHT; Q9GZV3; CHT-expressing cells, membrane potential dye, choline EC20; hits give high values; LV-AA mutant CHT in HEK293 cells; B-score at 10 µM; 0.49% of 310,000 active; AID 488977;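 active = initial fluorescence not abnormally high and integrated response B-score, plate-corrected, over 3 SD above library mean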
CHT block = human CHT choline transport inhibition | Q9GZV3 | CHT-expressing cells, membrane potential dye, choline response; hits give low values | B-score at 10 µM | 0.86% of 310,000 active;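 active = B-score over 3 SD under the library average, and starting fluorescence ratio not unusually high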;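 also: choline stimulus applied at its EC90 after an EC20 pre-addition; B-score computed on integrated fluorescence ratio after choline addition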
CHT inh conf = confirmation of human choline transporter CHT inhibitors; shares compounds with CHT block; CHT activity remaining % of control (hits give low values), % at 10 µM; CHT-expressing cells, choline membrane potential dye; LV-to-AA substituted CHT, HEK293 cells; 70% of 2,400 active; AID 493221;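 active = choline transporter activity left, mean of duplicates at 10 µM, below buffer-only control mean minus 3 SD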;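 also: depolarization triggered by choline at its EC90 following an EC20 pre-addition; 0% = hemicholinium-3 full block and 100% = buffer-only control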
HEK293 CHT ctr = counter-screen for CHT inhibitors: effect in parental HEK293 cells | shares compounds with CHT block | membrane potential dye, choline response; active = decrease or increase beyond buffer ±3SD | membrane potential ratio readout (active if shifted either direction beyond buffer ±3SD; no single direction) at 10 µM | 4% of 2,400 active | AID 493222;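 also: parental cells lack the transporter so any hit is non-specific; ratio is peak minus trough fluorescence over baseline after EC90 choline challenge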
Numbers without * were called inactive; i = inactive; nt = not tested or not shown.

SMILES	NR2E3 ag-1	NR2F2 inh	NR2E3 ag-2	GalR3 antagonist	CHT allo act	CHT block	CHT inh conf	HEK293 CHT ctr
CCC(=O)N1CCc2cc(Br)c(S(=O)(=O)N3CCCC(C(=O)NC(C)(C)C)C3)cc21 (stereo not given)	nt	-2	nt	nt	nt	nt	nt	nt
O=C(C1CC1)N1CCN(c2ccc(F)cc2)CC1	-25	-1	2	-3	i	i	nt	nt
CNc1nc(N)c([N+](=O)[O-])c(Nc2ccccc2)n1	nt	5	nt	nt	nt	nt	nt	nt
O=C(CCC1CCCC1)NCCCNC(=O)CCC1CCCC1	-3	-4	0	-5	i	-6.5*	38%*	i
CC(C)c1ccc(CC(=O)N2CCC2(C)C(=O)Nc2ccccc2)cc1 (stereo not given)	-4	11	nt	-6	nt	nt	nt	nt
CCOc1ccc(S(=O)(=O)N2CCN(S(=O)(=O)c3ccc(C(C)=O)cc3)CC2)cc1	-26	-3	-2	-7	i	i	nt	nt
COC(=O)C1CN(Cc2ccccc2)CCS(=O)(=O)N1Cc1cn(Cc2ccc(C)cc2)nn1 (stereo not given)	nt	2	nt	nt	nt	nt	nt	nt
CCC(Oc1ccc2c(c1)C(=O)CC(C)(C)O2)C(=O)NCCN1CCCCCC1 (stereo not given)	7	11	0	5	i	-6.4*	31%*	i
C=Cn1cc[n+](CC(=O)c2ccc(-c3ccccc3)cc2)c1	-6	1	9	-6	i	-6.7*	60%*	i
CN1C[C@@H]2C(c3ccc(C(F)(F)F)cc3)C3(c4cccnc4)CC2(C3)[C@H]1c1ccccc1 (stereo not given in full)	7	-4	1	-6	i	-5.2*	70%*	i
Cc1ccc(CS(=O)Cc2ccc(C(=O)NC3CCCC(C)C3C)o2)cc1 (stereo not given)	-15	7	-2	-1	i	-9.7*	20%*	i
Cc1ccc(S(=O)(=O)N2[C@@H](c3ccc(Cl)cc3)C(C(=O)O)=CC[C@H]2c2ccc(Cl)c(Cl)c2)cc1	40	0	2	-4	i	-6.2*	65%*	i
Cc1c(NC(=O)C2CCCN(S(=O)(=O)c3ccc(Br)s3)C2)c(=O)n(-c2ccccc2)n1C (stereo not given)	nt	-10	nt	nt	nt	nt	nt	nt
CCOC(=O)C1CCN(C(=O)CCc2c(C)nc3cc(-c4ccccc4)nn3c2C)CC1	-23	8	1	1	i	i	nt	nt
COc1ccc(C/C(O)=C(\C#N)c2nc3ccccc3s2)cc1	8	nt	0	nt	i	-5*	55%*	i
CN1CCN(C(=S)c2ccc(OCC(=O)Nc3cccc(C(F)(F)F)c3)cc2)CC1	34	3	3	-7	i	-6.2*	i	i
C#CCOC(=O)Nc1cccn(Cc2c(Cl)cccc2Cl)c1=O	-53	-4	2	-8	i	-5.1*	i	i
COCCCNC(=O)c1oc(=O)c2ccccc2c1-c1ccc(C)cc1	nt	7	nt	nt	nt	nt	nt	nt
COc1ccc(Cc2nc3ccc(C(=O)N4CCCC4)cc3o2)cc1OC	16	16	2	-8	i	i	nt	nt
CCCN1Cc2cccc(C(=O)NCc3ccccc3OC)c2C1=O	-27	2	2	-5	i	-5.3*	71%*	i
CCN(CC(=O)NCc1ccc(F)cc1)Cc1cc(=O)n2ccsc2n1	-15	0	0	-2	i	i	nt	nt
COc1cc(-c2nc3ccccn3c2N)ccc1O	-3	-9	-5	-3	i	i	nt	nt
O=c1c2cc(Br)ccc2nc(-c2ccc([N+](=O)[O-])cc2)n1O	2	10	2	-4	i	-6.3*	38%*	i
CC(C)C1N=C(NC(=O)OCc2ccccc2)NC1=O (stereo not given) (tested in a mixture with another compound)	nt	-29	nt	nt	nt	nt	nt	nt
Cc1ccc(S(=O)(=O)N2[C@@H](c3ccc(Cl)cc3)C(C(=O)O)=C[C@H]2CC2CCCC2)cc1	30	3	nt	-8	nt	nt	nt	nt
SMILES	NR2E3 ag-1	NR2F2 inh	NR2E3 ag-2	GalR3 antagonist	CHT allo act	CHT block	CHT inh conf	HEK293 CHT ctr
O=C(Cc1ccc(Cl)c(Cl)c1)Nc1ccc(S(=O)(=O)Nc2ccon2)cc1	nt	-22	nt	nt	nt	nt	nt	nt
CCCc1nnc(NC(=O)c2cn(CC)c3cc(N4CCN(C)CC4)c(F)cc3c2=O)s1	16	-5	2	-2	i	-5.2*	i	i
O=C(C1CC(=O)N(C2CCCC2)C1)N1CCC(Cc2ccccc2)CC1 (stereo not given)	14	19	4	-3	i	-5.8*	55%*	i
COCCCNC(=O)c1ccc(OC)c(OC2CCN(C(C)C)CC2)c1	7	1	-2	-2	i	-6*	36%*	i
Cc1cc(C)c(NC(=O)CCCCCNC2CCCCC2)c(C)c1	1	4	nt	-9	i	-5.2*	7.1%*	i
Cc1[nH]nc2c1-c1nc3ccccc3nc1C(C)(C)C2	-11	35	2	-8	i	-5*	i	i
Cc1nn2c(NCCOCCO)c3c(nc2c1-c1ccccc1)CCCC3	-21	nt	3	nt	i	-5.2*	31%*	i
Nc1ccc(-c2ccc(N)c(C(=O)O)c2)cc1C(=O)O	-8	-4	-8	0	i	i	nt	nt
CCOC(=O)C1CCN(C(=O)CSCc2nc(-c3ccc(OCC)cc3)oc2C)CC1	-7	22	-2	-4	i	-7.6*	69%*	i
Cn1c(CN2CCCC2)c(C#N)c2ccccc21	10	2	-3	-2	i	-5*	71%*	i
COc1cc2c(cc1OC)C(c1ccc3c(c1)OCO3)CC(=O)N2 (stereo not given)	-16	nt	2	nt	i	i	nt	nt
Cc1ccc(Nc2nc(N)c3ccccc3n2)cc1Cl	-129	-29	3	-13	i	i	nt	nt
Cc1cc(C)cc(C(=O)OCCN(C)C2CN(Cc3cn(Cc4ccccc4C(F)(F)F)nn3)S(=O)(=O)C2)c1 (stereo not given)	nt	4	nt	nt	nt	nt	nt	nt
CCCOc1ccc(C(=O)NC(=S)NNC(=O)c2c(-c3ccccc3)noc2C)cc1	-52	-20	2	6	i	-12*	56%*	i
COc1ccccc1NC(=O)c1ccc(C(=O)c2ccccc2)o1	-8	18	-3	2	i	-5*	i	i

High-throughput results: PubChem BioAssay, several laboratories
